Reference: ChEMBL document CHEMBL3392993, “Identification of indole-3-carboxylic acids as non-ATP-competitive Polo-like kinase 1 (Plk1) inhibitors” (Bioorg Med Chem Lett, 2015)
The source made the active and inactive calls. The calls are words filed in the database; no cut-off is given here.

Legend:
HeLa [1] = assay: Antiproliferative activity against human HeLa cells assessed as growth inhibition after 72 hrs by MTT assay
MCF7 = assay: Antiproliferative activity against human MCF7 cells assessed as growth inhibition after 72 hrs by MTT assay; settings: MCF7, 72 h
[2] = target: Serine/threonine-protein kinase PLK2 (Homo sapiens, UniProt Q9NYY3); assay: Inhibition of recombinant Plk2 (unknown origin)
Serine/threonine-protein kinase PLK2, sequence (Q9NYY3 whole entry): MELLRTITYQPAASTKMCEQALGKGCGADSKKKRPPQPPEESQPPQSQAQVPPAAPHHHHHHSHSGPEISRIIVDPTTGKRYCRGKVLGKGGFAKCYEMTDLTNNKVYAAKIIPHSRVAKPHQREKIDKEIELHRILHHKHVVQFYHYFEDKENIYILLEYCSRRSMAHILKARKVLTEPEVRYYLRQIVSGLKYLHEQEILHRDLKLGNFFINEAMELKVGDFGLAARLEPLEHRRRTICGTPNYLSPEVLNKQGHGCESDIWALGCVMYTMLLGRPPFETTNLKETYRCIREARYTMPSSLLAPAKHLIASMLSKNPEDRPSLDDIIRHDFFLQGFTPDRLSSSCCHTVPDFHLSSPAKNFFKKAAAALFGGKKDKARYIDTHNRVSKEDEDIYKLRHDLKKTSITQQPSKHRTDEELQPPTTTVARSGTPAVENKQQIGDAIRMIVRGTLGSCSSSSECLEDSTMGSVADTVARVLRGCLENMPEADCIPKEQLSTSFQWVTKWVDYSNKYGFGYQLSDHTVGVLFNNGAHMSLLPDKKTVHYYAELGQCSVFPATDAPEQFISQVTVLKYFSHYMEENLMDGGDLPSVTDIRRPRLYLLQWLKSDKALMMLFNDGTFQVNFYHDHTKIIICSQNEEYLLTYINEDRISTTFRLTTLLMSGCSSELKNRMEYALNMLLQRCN

[3] = target: Serine/threonine-protein kinase PLK3 (Homo sapiens, UniProt Q9H4B4); assay: Inhibition of recombinant Plk3 (unknown origin)
Serine/threonine-protein kinase PLK3, sequence (Q9H4B4 whole entry): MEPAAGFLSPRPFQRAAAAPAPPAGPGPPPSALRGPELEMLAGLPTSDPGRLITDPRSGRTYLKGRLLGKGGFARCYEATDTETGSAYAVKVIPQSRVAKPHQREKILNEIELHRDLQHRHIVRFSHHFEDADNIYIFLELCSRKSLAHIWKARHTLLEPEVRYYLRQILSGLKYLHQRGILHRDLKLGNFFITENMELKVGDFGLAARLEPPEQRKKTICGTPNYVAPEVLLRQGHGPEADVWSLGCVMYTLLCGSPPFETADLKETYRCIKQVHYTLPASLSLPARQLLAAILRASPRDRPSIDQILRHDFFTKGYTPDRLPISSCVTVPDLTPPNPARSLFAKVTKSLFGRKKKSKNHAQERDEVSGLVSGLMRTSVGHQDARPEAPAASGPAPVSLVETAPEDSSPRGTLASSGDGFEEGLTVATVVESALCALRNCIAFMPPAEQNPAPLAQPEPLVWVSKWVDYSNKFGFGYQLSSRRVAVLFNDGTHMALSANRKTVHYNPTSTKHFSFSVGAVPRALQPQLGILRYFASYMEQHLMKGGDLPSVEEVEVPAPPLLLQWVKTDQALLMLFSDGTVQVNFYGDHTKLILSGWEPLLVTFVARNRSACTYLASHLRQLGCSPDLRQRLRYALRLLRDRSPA

HeLa [4] = assay: Induction of apoptosis in human HeLa cells assessed as apoptotic cells at 1 uM after 24 hrs using annexin V/propidium iodide double staining by flow cytometry (reference value: 4.4 %); type: functional
HeLa [5] = assay: Induction of apoptosis in human HeLa cells assessed as PARP cleavage at 1 uM after 24 to 48 hrs by Western blot analysis; type: functional, cell-based
In short: (§1)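 HeLa cells exposed to 1 µM for 24 h, with treatment continued to 48 h. Cell proteins analysed by western blot for PARP, total Caspase-3 and its cleaved active form.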

HeLa [6] = assay: Induction of apoptosis in human HeLa cells assessed as increase in cleaved caspase-3 level at 1 uM after 24 to 48 hrs by Western blot analysis; type: functional, cell-based; in short: as §1

Row | Compound | IC50 (HeLa [1]) [µM] | IC50 (MCF7) [µM] | IC50 [2] [µM] | IC50 [3] [µM] | Activity (HeLa [4]) [%] | Activity (HeLa [5]) | Activity (HeLa [6])
1 | CCN(CC)CC(O)Cn1cc(C(=O)O)c2ccccc21 (racemic) | 6.72 | 4.37 |  |  |  |  | 
2 | O=C(O)c1cn(CC(O)CN2CCCCC2)c2ccccc12 (racemic) | 4.92 | 5.33 |  |  |  |  | 
3 | O=C(O)c1cn(CC(O)CN2CCCC2)c2ccccc12 (racemic) | 7.34 | > 10 |  |  |  |  | 
4 | CN1CCN(CC(O)Cn2cc(C(=O)O)c3ccccc32)CC1 (racemic) | > 10 | > 10 |  |  |  |  | 
5 | CCN(CC)CC(O)Cn1cc(CC(=O)O)c2ccccc21 (racemic) | 6.63 | 3.16 |  |  |  |  | 
6 | O=C(O)Cc1cn(CC(O)CN2CCCCC2)c2ccccc12 (racemic) | 0.97 | 1.89 |  |  |  |  | 
7 | O=C(O)Cc1cn(CC(O)CN2CCCC2)c2ccccc12 (racemic) | 0.72 | 1.15 | > 50 | > 50 | 12.7 | Active | Active
8 | CN1CCN(CC(O)Cn2cc(CC(=O)O)c3ccccc32)CC1 (racemic) | 3.97 | 2.44 |  |  |  |  | 
9 | O=C(O)Cc1cn(CC(O)CN2CCOCC2)c2ccccc12 (racemic) | 2.13 | > 10 |  |  |  |  | 
10 | O=C(O)CCc1cn(CC(O)CN2CCCCC2)c2ccccc12 (racemic) | > 10 | 8.79 |  |  |  |  | 
11 | O=C(O)CCc1cn(CC(O)CN2CCCC2)c2ccccc12 (racemic) | 4.95 | > 10 |  |  |  |  | 
12 | CC1=CC(=O)C(C(C)C)=CC1=O [THYMOQUINONE] | 2.06 | 6.19 | 14.7 | > 50 |  |  | 
